According to ChEMBL document CHEMBL4325922, “Restoring Let-7 microRNA Biogenesis Using a Small-Molecule Inhibitor of the Protein-RNA Interaction” (ACS Med Chem Lett, 2018):
pIC50: −log10 of the molar value. The source made the active and inactive calls. The rule behind the calls is not given here.

What was measured:
C2C12 = experiment: Cytotoxicity against mouse C2C12 cells at 10 uM after 24 hrs by WST assay; type: cell-based; settings: c2c12, 24 h
[1] = target: T1, Protein lin-28 homolog A (Homo sapiens) (UniProt Q9H9Z2); experiment: Inhibition of Cy5-preE-let-7a-1 binding to recombinant human N-terminal His6-tagged Lin28a expressed in Escherichia coli Rosetta2 (DE3) pLysS measured after 30 to 60 mins by electrophoretic mobility shift assay
T1 sequence (whole entry): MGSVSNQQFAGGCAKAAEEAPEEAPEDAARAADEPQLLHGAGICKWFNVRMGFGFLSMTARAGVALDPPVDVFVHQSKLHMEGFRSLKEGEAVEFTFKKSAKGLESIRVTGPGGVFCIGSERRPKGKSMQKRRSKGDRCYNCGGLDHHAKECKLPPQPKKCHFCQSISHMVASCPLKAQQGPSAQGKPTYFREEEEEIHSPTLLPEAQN

PA-1 [2] = experiment: Cytotoxicity against human PA1 cells after 24 hrs by WST assay; type: functional, cell-based
[3] = Cytotoxicity against mouse C8-D1A cells at 10 uM after 24 hrs by WST assay; type: cell-based
[4] = target: T2, Protein lin-28 homolog A/B (Homo sapiens) (UniProt Q6ZN17+Q9H9Z2); experiment: Inhibition of Lin28a/Lin28b in human paclitaxel-resistant JAR cells assessed as reduction in IMP1 expression at 10 uM measured after 24 hrs by Western blot analysis
[5] = target: T3, Protein lin-28 homolog B (Homo sapiens) (UniProt Q6ZN17); experiment: Inhibition of biotinylated-preE-let-7g binding to Lin28b in human JAR cells by pull down assay; type: cell-based
T3 sequence (whole entry): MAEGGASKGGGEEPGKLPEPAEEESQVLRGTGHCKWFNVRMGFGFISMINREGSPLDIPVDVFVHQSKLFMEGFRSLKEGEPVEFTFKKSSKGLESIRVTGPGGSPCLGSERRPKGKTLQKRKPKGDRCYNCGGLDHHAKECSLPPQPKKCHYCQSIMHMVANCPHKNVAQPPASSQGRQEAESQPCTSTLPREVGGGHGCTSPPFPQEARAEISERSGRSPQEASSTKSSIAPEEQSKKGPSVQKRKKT
Summary of the method: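 5′-Biotinylated preE-let-7g is immobilized on streptavidin beads and incubated with proteome from JAR human choriocarcinoma cells, which express Lin28a and Lin28b. Test compound is present during binding, and target engagement is judged by the proteins pulled down.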

[6] = target: T2, Protein lin-28 homolog A/B (Homo sapiens); experiment: Inhibition of Lin28a/Lin28b in human JAR cells assessed as increase in mature let-7i level after 20 hrs by TRIzol dye based qRT-PCR analysis; type: cell-based
Summary of the method: (§1)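 JAR cells (express Lin28a and Lin28b) exposed to compound for 20 h; miRNA levels quantified with U6 snRNA as endogenous control; three or more biological replicates, standard deviation, paired two-tailed t test.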

[7] = target: T1, Protein lin-28 homolog A (Homo sapiens); experiment: Inhibition of Lin28a in human PA1 cells assessed as reduction in IMP1 expression at 10 uM after 24 hrs by Western blot analysis; type: cell-based
Summary of the method: (§2)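 Endogenous let-7 target proteins (HMGA2, IMP1, Ras, Lin28a) detected by Western blot in JAR or PA-1 cells after 24 h compound treatment.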

[8] = target: T2, Protein lin-28 homolog A/B (Homo sapiens); experiment: Inhibition of Lin28a/Lin28b in human JAR cells assessed as increase in mature let-7b level after 20 hrs by TRIzol dye based qRT-PCR analysis; type: cell-based; summary of the method: as §1
JAR [9] = experiment: Inhibition of sphere formation in human JAR cells at 10 uM after 24 hrs by bright-field microscopic analysis; type: functional, cell-based
Summary of the method: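 JAR cells are pretreated with compound for 24 h, then dissociated to single cells. Equal numbers of viable cells are grown for 12 days in sphere-forming media. The degree of sphere formation is assessed under a microscope.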

[10] = target: T1, Protein lin-28 homolog A (Homo sapiens); experiment: Inhibition of Lin28a in human PA1 cells assessed as reduction in HMGA2 expression at 10 uM after 24 hrs by Western blot analysis; type: cell-based; summary of the method: as §2
JAR [11] = experiment: Inhibition of sphere formation in human JAR cells at 10 uM after 24 hrs by WST assay; type: functional, cell-based
Summary of the method: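 JAR cells are pretreated with compound for 24 h, dissociated to single cells, and equal numbers of viable cells are cultured in sphere-forming media for 12 days. Sphere formation is quantified by WST assay. Three biological replicates, standard deviation, paired two-tailed t test.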

PA-1 [12] = experiment: Increase in mature let-7i level in Lin28a CRISPR-Cas9 knockout human PA1 cells at 10 uM after 20 hrs by qRT-PCR analysis; type: functional, cell-based
Summary of the method: (§3)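 PA-1 cells with Lin28a fully knocked out by CRISPR/Cas9 editing (clonal lines) treated for 20 h; let-7 levels normalized to U6 snRNA; 2 technical replicates.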

[13] = target: T2, Protein lin-28 homolog A/B (Homo sapiens); experiment: Inhibition of Lin28a/Lin28b in human JAR cells assessed as increase in mature let-7d level after 20 hrs by TRIzol dye based qRT-PCR analysis; type: cell-based; summary of the method: as §1
[14] = target: Endoribonuclease Dicer (Homo sapiens) (UniProt Q9UPY3); experiment: Inhibition of recombinant FLAG-tagged human dicer expressed in HEK293 cells assessed as reduction in pre-let-7g microRNA maturation at 5 to 10 uM after 40 mins by SYBR green2 dye based fluorescence assay; type: cell-based
[15] = target: T2, Protein lin-28 homolog A/B (Homo sapiens); experiment: Inhibition of Lin28a/Lin28b in human JAR cells assessed as increase in mature let-7a level after 20 hrs by TRIzol dye based qRT-PCR analysis; type: cell-based; summary of the method: as §1
[16] = target: T1, Protein lin-28 homolog A (Homo sapiens); experiment: Inhibition of Lin28a in human PA1 cells assessed as increase in mature let-7d level at 10 uM after 20 hrs by TRIzol dye based qRT-PCR analysis; type: cell-based
Summary of the method: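 PA-1 ovarian teratocarcinoma cells (express Lin28a) treated for 20 h; let-7 quantified relative to U6 snRNA; 4 biological replicates, standard deviation, paired two-tailed t test.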

Protein lin-28 homolog A = target: T4, Protein lin-28 homolog A (Homo sapiens, UniProt Q9H9Z2); experiment: Inhibition of Cy5-preE-let-7g binding to recombinant human N-terminal His6-tagged Lin28a expressed in Escherichia coli Rosetta2 (DE3) pLysS measured after 30 to 60 mins by electrophoretic mobility shift assay
T4 sequence (Q9H9Z2 whole entry): T1 sequence (whole entry)

[17] = target: T2, Protein lin-28 homolog A/B (Homo sapiens); experiment: Inhibition of Lin28a/Lin28b in human JAR cells assessed as reduction in Lin28a expression at 5 to 10 uM after 24 hrs by Western blot analysis; type: cell-based; summary of the method: as §2
[18] = target: T2, Protein lin-28 homolog A/B (Homo sapiens); experiment: Inhibition of Lin28a/Lin28b in human MCF7 cells assessed as reduction in Ras expression at 10 uM after 24 hrs by Western blot analysis; type: cell-based
JAR [19] = experiment: Effect on miR-98 level in human JAR cells at 5 to 10 uM after 20 hrs by TRIzol dye based qRT-PCR analysis; type: functional, cell-based; summary of the method: as §1
PA-1 [20] = experiment: Increase in mature let-7d level in Lin28a CRISPR-Cas9 knockout human PA1 cells at 10 uM after 20 hrs by qRT-PCR analysis; type: functional, cell-based; summary of the method: as §3
[21] = target: T1, Protein lin-28 homolog A (Homo sapiens); experiment: Binding affinity to recombinant human N-terminal His6-tagged Lin28a cold shock domain expressed in Escherichia coli Rosetta2 (DE3) pLysS at 0.625 to 10 uM by surface plasmon resonance analysis
[22] = target: T2, Protein lin-28 homolog A/B (Homo sapiens); experiment: Inhibition of Lin28a/Lin28b in human JAR cells assessed as reduction in HMGA2 expression at 5 to 10 uM after 24 hrs by Western blot analysis; type: cell-based; summary of the method: as §2

Sequence of Endoribonuclease Dicer (Homo sapiens) (Q9UPY3 whole entry): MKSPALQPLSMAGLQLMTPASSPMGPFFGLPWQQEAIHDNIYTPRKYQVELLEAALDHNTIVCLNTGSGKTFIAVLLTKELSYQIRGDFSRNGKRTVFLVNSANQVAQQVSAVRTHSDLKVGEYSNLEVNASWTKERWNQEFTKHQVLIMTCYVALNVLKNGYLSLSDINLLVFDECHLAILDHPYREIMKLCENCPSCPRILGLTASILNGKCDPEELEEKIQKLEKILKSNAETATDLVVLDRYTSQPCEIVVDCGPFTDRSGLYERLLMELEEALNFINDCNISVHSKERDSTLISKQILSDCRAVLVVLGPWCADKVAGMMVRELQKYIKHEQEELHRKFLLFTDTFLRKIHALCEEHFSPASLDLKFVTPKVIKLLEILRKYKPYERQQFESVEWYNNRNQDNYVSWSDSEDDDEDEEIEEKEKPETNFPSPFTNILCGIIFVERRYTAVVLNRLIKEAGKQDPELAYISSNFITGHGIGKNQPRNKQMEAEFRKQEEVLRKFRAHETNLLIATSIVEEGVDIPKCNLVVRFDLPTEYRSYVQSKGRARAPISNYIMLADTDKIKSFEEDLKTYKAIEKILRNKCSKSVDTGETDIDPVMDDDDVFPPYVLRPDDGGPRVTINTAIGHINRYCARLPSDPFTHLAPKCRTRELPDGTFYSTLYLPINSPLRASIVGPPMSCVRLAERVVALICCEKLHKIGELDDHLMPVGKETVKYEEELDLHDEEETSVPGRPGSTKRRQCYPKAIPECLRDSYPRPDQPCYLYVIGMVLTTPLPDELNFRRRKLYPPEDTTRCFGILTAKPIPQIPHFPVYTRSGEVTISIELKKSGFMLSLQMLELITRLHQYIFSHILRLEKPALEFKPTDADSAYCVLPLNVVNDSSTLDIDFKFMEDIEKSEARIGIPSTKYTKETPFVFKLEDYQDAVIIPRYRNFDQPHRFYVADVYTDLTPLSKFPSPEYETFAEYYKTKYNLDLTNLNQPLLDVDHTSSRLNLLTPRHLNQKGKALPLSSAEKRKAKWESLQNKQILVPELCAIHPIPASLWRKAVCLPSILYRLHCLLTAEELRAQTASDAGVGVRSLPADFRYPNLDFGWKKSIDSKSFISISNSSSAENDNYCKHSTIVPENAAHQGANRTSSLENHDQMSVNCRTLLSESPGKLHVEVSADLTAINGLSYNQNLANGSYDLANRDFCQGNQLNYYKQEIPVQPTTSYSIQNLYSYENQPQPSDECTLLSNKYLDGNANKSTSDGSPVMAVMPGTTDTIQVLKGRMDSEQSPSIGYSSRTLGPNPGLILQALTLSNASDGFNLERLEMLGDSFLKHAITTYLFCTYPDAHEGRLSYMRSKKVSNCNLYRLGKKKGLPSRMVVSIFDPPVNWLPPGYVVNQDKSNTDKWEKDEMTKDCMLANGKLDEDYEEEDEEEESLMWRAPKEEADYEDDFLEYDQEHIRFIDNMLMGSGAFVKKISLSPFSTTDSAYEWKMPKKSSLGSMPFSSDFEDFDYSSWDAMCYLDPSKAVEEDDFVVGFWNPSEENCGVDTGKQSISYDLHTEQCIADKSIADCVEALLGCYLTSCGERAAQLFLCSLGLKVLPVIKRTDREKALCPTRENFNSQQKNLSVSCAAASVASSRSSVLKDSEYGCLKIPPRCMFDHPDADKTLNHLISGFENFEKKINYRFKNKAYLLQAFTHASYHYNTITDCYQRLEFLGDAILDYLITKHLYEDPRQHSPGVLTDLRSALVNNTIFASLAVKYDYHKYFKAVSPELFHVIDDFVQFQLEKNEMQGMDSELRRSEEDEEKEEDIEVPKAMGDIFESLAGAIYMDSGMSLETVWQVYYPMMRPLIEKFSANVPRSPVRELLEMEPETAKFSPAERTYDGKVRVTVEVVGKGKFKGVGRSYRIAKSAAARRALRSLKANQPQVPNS

inhibition [1]: Active
inhibition [4]: Active
inhibition [5]: Dose-dependent effect
inhibition [6]: Dose-dependent effect
inhibition [7]: Active
inhibition [8]: Dose-dependent effect
inhibition [10]: Active
inhibition [13]: Dose-dependent effect
inhibition [14]: inactive
inhibition [15]: Dose-dependent effect
inhibition [16]: Active
pIC50 (Protein lin-28 homolog A): 5.32
inhibition [17]: Active
inhibition [18]: inactive
Activity [21]: Active
inhibition [22]: Active
SMILES: NC(=O)c1c(Nc2ccc(Cl)cc2Cl)[nH]c2c(Cl)ccc(Cl)c2c1=O
Activity (C2C12): Toxic
Activity (PA-1 [2]): Active
Activity [3]: Toxic
inhibition (JAR [9]): Active
inhibition (JAR [11]): Active
Activity (PA-1 [12]): inactive
Activity (JAR [19]): inactive
Activity (PA-1 [20]): inactive
